Here are results for 1 compound from ChEMBL document CHEMBL2380295, “Structure-activity studies on the side chain of a simplified analog of aplysiatoxin (aplog-1) with anti-proliferative activity” (Bioorg Med Chem, 2013).

The structures appear in SMILES notation.

The subject of one series is NCI-H460. Nature of the series: Growth inhibition of human NCI-H460 cells after 48 hrs by sulforhodamine B assay. Particulars: NCI-H460, 48 h. Type of series: functional. Summed up:
(§1)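 Yamori 39-line human cancer panel, NCI method with modifications. Cells plated in RPMI 1640 plus 5% FBS, attached overnight, then exposed 48 h to compound at 10^-8, 10^-7, 10^-6, 10^-5 and 10^-4 M. Sulforhodamine B staining read at 525 nm; % growth = 100[(T−T0)/(C−T0)] from duplicate-point averages, with T0 the time-zero absorbance. GI50 is the concentration giving 50.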
The GI50 is the concentration giving 50% growth inhibition. Read a low GI50 as greater sensitivity of the cells. The compound `CC1(C)CC[C@@H]2CC(=O)O[C@@H](CO)CC(=O)O[C@@H]3C[C@@H](CCCCc4ccc(I)c(O)c4)O[C@@]1(C3)O2` gave a concentration for 50% growth inhibition (GI50) of 6.03 µM.

A further series relates to NCI-H226. Nature of the series: Growth inhibition of human NCI-H226 cells after 48 hrs by sulforhodamine B assay. Type of series: functional. The settings on record: NCI-H226, 48 h. Summed up: as §1
For orientation: The SRB assay estimates cell density from bound dye.
For the compound `CC1(C)CC[C@@H]2CC(=O)O[C@@H](CO)CC(=O)O[C@@H]3C[C@@H](CCCCc4ccc(I)c(O)c4)O[C@@]1(C3)O2`, the GI50 was 12 µM.

For the next series, the system named is NCI-H522. Nature of the series: Growth inhibition of human NCI-H522 cells after 48 hrs by sulforhodamine B assay. Particulars: NCI-H522, 48 h. The class given is functional. Summed up:
as §1
`CC1(C)CC[C@@H]2CC(=O)O[C@@H](CO)CC(=O)O[C@@H]3C[C@@H](CCCCc4ccc(I)c(O)c4)O[C@@]1(C3)O2`: the 50% growth inhibitory concentration (GI50) is 12 µM.

For a further series, the system named is HCT-116. The series can be described thus: Growth inhibition of human HCT116 cells after 48 hrs by sulforhodamine B assay. The settings on record: HCT-116, 48 h. The class given is functional. Summed up: as §1
In turn, `CC1(C)CC[C@@H]2CC(=O)O[C@@H](CO)CC(=O)O[C@@H]3C[C@@H](CCCCc4ccc(I)c(O)c4)O[C@@]1(C3)O2` showed a 50% growth inhibitory concentration (GI50) of 10.2 µM.

The next series has as its system NCI-H23. The series can be described thus: Growth inhibition of human NCI-H23 cells after 48 hrs by sulforhodamine B assay. Type of series: functional. The settings on record: NCI-H23, 48 h. Put shortly: as §1
`CC1(C)CC[C@@H]2CC(=O)O[C@@H](CO)CC(=O)O[C@@H]3C[C@@H](CCCCc4ccc(I)c(O)c4)O[C@@]1(C3)O2` had a GI50 of 11 µM.

The test system of another series is HCT-15. Nature of the series: Growth inhibition of human HCT15 cells after 48 hrs by sulforhodamine B assay. The class given is functional. Particulars: HCT-15, 48 h. Put shortly: as §1
Turning to `CC1(C)CC[C@@H]2CC(=O)O[C@@H](CO)CC(=O)O[C@@H]3C[C@@H](CCCCc4ccc(I)c(O)c4)O[C@@]1(C3)O2`, growth was halved (GI50) at 15.5 µM.

A further series concerns KM12. The series can be described thus: Growth inhibition of human KM12 cells after 48 hrs by sulforhodamine B assay. Particulars: KM12, 48 h. The class given is functional. Put shortly:
as §1
Compound `CC1(C)CC[C@@H]2CC(=O)O[C@@H](CO)CC(=O)O[C@@H]3C[C@@H](CCCCc4ccc(I)c(O)c4)O[C@@]1(C3)O2` gave a GI50 of 10.5 µM.

Another series relates to HT-29. Nature of the series: Growth inhibition of human HT-29 cells after 48 hrs by sulforhodamine B assay. Particulars: HT-29, 48 h. The class given is functional. Put shortly:
as §1
In the case of `CC1(C)CC[C@@H]2CC(=O)O[C@@H](CO)CC(=O)O[C@@H]3C[C@@H](CCCCc4ccc(I)c(O)c4)O[C@@]1(C3)O2`, growth was halved (GI50) at 14.5 µM.

The test system of the next series is SNB-78. The series can be described thus: Growth inhibition of human SNB78 cells after 48 hrs by sulforhodamine B assay. The class given is functional. Particulars: SNB-78, 48 h. Summed up:
as §1
`CC1(C)CC[C@@H]2CC(=O)O[C@@H](CO)CC(=O)O[C@@H]3C[C@@H](CCCCc4ccc(I)c(O)c4)O[C@@]1(C3)O2` gave a concentration for 50% growth inhibition (GI50) of 17 µM.

Test system in a further series: not listed separately
Nature of the series: Growth inhibition of human HCC2998 cells after 48 hrs by sulforhodamine B assay. Type of series: functional. The settings on record: HCC 2998, 48 h. Put shortly: as §1
On to `CC1(C)CC[C@@H]2CC(=O)O[C@@H](CO)CC(=O)O[C@@H]3C[C@@H](CCCCc4ccc(I)c(O)c4)O[C@@]1(C3)O2`, for which growth was halved (GI50) at 1.62 µM.

The subject of the next series is SF-539. Nature of the series: Growth inhibition of human SF539 cells after 48 hrs by sulforhodamine B assay. The class given is functional. Particulars: SF-539, 48 h. Summed up: as §1
`CC1(C)CC[C@@H]2CC(=O)O[C@@H](CO)CC(=O)O[C@@H]3C[C@@H](CCCCc4ccc(I)c(O)c4)O[C@@]1(C3)O2` gave a GI50 of 12 µM.

For the next series, the system named is SNB-75. The series can be described thus: Growth inhibition of human SNB75 cells after 48 hrs by sulforhodamine B assay. The class given is functional. Particulars: SNB-75, 48 h. Put shortly:
as §1
With `CC1(C)CC[C@@H]2CC(=O)O[C@@H](CO)CC(=O)O[C@@H]3C[C@@H](CCCCc4ccc(I)c(O)c4)O[C@@]1(C3)O2`, the GI50 was 12.3 µM.

A further series relates to SF-295. The series can be described thus: Growth inhibition of human SF295 cells after 48 hrs by sulforhodamine B assay. The class given is functional. The settings on record: SF-295, 48 h. Put shortly: as §1
As for `CC1(C)CC[C@@H]2CC(=O)O[C@@H](CO)CC(=O)O[C@@H]3C[C@@H](CCCCc4ccc(I)c(O)c4)O[C@@]1(C3)O2`, it took 4.07 µM to inhibit growth by half (GI50).

The test system of a further series is U-251. The series can be described thus: Growth inhibition of human U251 cells after 48 hrs by sulforhodamine B assay. The class given is functional. The settings on record: U-251, 48 h. Summed up: as §1
As for `CC1(C)CC[C@@H]2CC(=O)O[C@@H](CO)CC(=O)O[C@@H]3C[C@@H](CCCCc4ccc(I)c(O)c4)O[C@@]1(C3)O2`, growth was halved (GI50) at 14.5 µM.

The subject of another series is SF-268. The series can be described thus: Growth inhibition of human SF268 cells after 48 hrs by sulforhodamine B assay. The class given is functional. Particulars: SF-268, 48 h. Put shortly: as §1
Regarding `CC1(C)CC[C@@H]2CC(=O)O[C@@H](CO)CC(=O)O[C@@H]3C[C@@H](CCCCc4ccc(I)c(O)c4)O[C@@]1(C3)O2`, the concentration for 50% growth inhibition (GI50) was 13.8 µM.

For another series, the system named is MCF7. Nature of the series: Growth inhibition of human MCF7 cells after 48 hrs by sulforhodamine B assay. The class given is functional. The settings on record: MCF7, 48 h. Summed up: as §1
In turn, `CC1(C)CC[C@@H]2CC(=O)O[C@@H](CO)CC(=O)O[C@@H]3C[C@@H](CCCCc4ccc(I)c(O)c4)O[C@@]1(C3)O2` showed a GI50 of 12.3 µM.

The test system of the next series is MDA-MB-231. Nature of the series: Growth inhibition of human MDA-MB-231 cells after 48 hrs by sulforhodamine B assay. Type of series: functional. The settings on record: MDA-MB-231, 48 h. Summed up:
as §1
With `CC1(C)CC[C@@H]2CC(=O)O[C@@H](CO)CC(=O)O[C@@H]3C[C@@H](CCCCc4ccc(I)c(O)c4)O[C@@]1(C3)O2`, the GI50 is 1.58 µM.

Test system in the next series: not listed separately
The series can be described thus: Growth inhibition of human BSY1 cells after 48 hrs by sulforhodamine B assay. The class given is functional. Particulars: BSY-1, 48 h. Summed up: as §1
With `CC1(C)CC[C@@H]2CC(=O)O[C@@H](CO)CC(=O)O[C@@H]3C[C@@H](CCCCc4ccc(I)c(O)c4)O[C@@]1(C3)O2`, the GI50 was 11 µM.

Test system in another series: not listed separately
The series can be described thus: Growth inhibition of human HBC5 cells after 48 hrs by sulforhodamine B assay. Type of series: functional. Particulars: HBC5, 48 h. Summed up: as §1
`CC1(C)CC[C@@H]2CC(=O)O[C@@H](CO)CC(=O)O[C@@H]3C[C@@H](CCCCc4ccc(I)c(O)c4)O[C@@]1(C3)O2` gave a concentration for 50% growth inhibition (GI50) of 15.8 µM.

Test system in another series: not listed separately
Nature of the series: Growth inhibition of human HBC4 cells after 48 hrs by sulforhodamine B assay. Particulars: HBC4, 48 h. Type of series: functional. Summed up: as §1
For `CC1(C)CC[C@@H]2CC(=O)O[C@@H](CO)CC(=O)O[C@@H]3C[C@@H](CCCCc4ccc(I)c(O)c4)O[C@@]1(C3)O2`, halving of growth (GI50) required 0.295 µM.

Test system in the next series: not listed separately
The series can be described thus: Octanol-water partition coefficient, log P of the compound by HPLC analysis. Type of series: physicochemical.
Details: not given
Summed up:
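log P was estimated from HPLC retention, with column dead time measured using unretained formamide.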
As usually defined, the logP is the decadic logarithm of the partition coefficient of the neutral form, usually between octanol and water. High values mean a more lipophilic compound, low ones a more hydrophilic compound. `CC1(C)CC[C@@H]2CC(=O)O[C@@H](CO)CC(=O)O[C@@H]3C[C@@H](CCCCc4ccc(I)c(O)c4)O[C@@]1(C3)O2` displayed a logP of 4.3.

For another series, the target named is T1, Protein kinase C delta type (Homo sapiens, UniProt Q05655). Nature of the series: Inhibition of [3H]PDBu binding to PKCdelta-C1A domain peptide (unknown origin).
T1 sequence (Q05655 whole entry, the tested form may be a part): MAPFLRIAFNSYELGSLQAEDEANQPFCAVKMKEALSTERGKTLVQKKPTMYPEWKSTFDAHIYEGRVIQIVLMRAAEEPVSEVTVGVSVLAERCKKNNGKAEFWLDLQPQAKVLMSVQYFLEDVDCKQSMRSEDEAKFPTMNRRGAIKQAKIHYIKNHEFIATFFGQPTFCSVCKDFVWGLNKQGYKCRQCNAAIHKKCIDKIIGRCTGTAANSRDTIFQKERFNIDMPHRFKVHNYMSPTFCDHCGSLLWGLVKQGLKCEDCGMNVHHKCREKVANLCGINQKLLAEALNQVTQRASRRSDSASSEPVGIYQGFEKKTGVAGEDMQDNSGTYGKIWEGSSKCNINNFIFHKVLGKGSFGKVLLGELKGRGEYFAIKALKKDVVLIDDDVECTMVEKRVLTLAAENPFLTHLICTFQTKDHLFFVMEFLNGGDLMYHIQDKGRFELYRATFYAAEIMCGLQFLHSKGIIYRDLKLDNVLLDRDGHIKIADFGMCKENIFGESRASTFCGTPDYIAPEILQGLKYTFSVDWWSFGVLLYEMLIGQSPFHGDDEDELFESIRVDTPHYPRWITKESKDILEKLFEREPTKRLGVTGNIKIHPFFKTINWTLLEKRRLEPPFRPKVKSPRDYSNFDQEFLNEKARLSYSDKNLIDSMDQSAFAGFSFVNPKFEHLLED
Details: not given
Put shortly:
(§2)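 Competitive [3H]PDBu binding used 14 or 40 nM PKCδ C1 peptide and 20 nM [3H]PDBu (19.6 Ci/mmol), in 50 mM Tris-maleate (pH 7.4 at 4 °C) with 50 µg/mL phosphatidylserine, 3 mg/mL bovine γ-globulin and varied inhibitor concentrations. IC50 was taken as 50% inhibition of specific binding. Ki was derived by the Sharkey–Blumberg method.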
Broadly, the Ki is a dissociation constant, usually derived from enzyme kinetics or from competition with a known ligand. The low end stands for tighter binding, the high end for weaker binding. In turn, `CC1(C)CC[C@@H]2CC(=O)O[C@@H](CO)CC(=O)O[C@@H]3C[C@@H](CCCCc4ccc(I)c(O)c4)O[C@@]1(C3)O2` came in with an inhibition constant (Ki) of 0.082 µM.

In another series the target is T1, Protein kinase C delta type. The series can be described thus: Inhibition of [3H]PDBu binding to PKCdelta-C1B domain peptide (unknown origin).
Details: not given
Summed up: as §2
`CC1(C)CC[C@@H]2CC(=O)O[C@@H](CO)CC(=O)O[C@@H]3C[C@@H](CCCCc4ccc(I)c(O)c4)O[C@@]1(C3)O2`: the affinity, expressed as Ki, was 0.0013 µM.
